In article PMC2225856 (The Journal of General Physiology, 1970):
Like-named read-outs stand apart in the source and are kept apart here. Bridge positions count the residues as written; N and C are the ends. Ends that are not written are not given here.

How the values were obtained:
[1] = system: toad urinary bladder; conditions: cited from earlier work; for pD2 of reference agonist: Table II, ± SEM
[2] = system: toad urinary bladder; conditions: note added in proof; ref Chiu, P.J.S. and W.H. Sawyer. 1970; cited from earlier work
[3] = system: toad urinary bladder; test: Noncompetitive antagonism of the hydroosmotic response; assay type: cell-based, Bufo marinus
Method in brief: (§1)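 Bufo marinus, 150-250 g, both sexes, kept on moist peat moss and pithed. Bentley sac hemibladders filled with dilute Ringer were preincubated 2 h in stirred full-strength Ringer, then moved to the challenge bath. Water loss was read as sac weight loss at 30 min intervals; sacs were emptied, refilled with fresh dilute Ringer and placed in a fresh bath after each weighing.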

[4] = system: toad urinary bladder; test: Hydroosmotic response of the toad urinary bladder; assay type: cell-based, Bufo marinus; conditions: serosal bath, concentrations as high as 2.86 X 10^-6 M
Method in brief: as §1

[5] = calculated on the basis of earlier data, ref Eggena et al. (18)

oxytocin
pD2 of reference agonist [1, 5]: 8.63
Maximal hydroosmotic response [1]: 100%

[4-leucine]-oxytocin (CYILNCPLG; ends and bridges not checked; cysteine pairing not given here; UniProt P01178 20-28, looked up, variant Q4L)
Inhibition of the hydroosmotic action of [8-arginine]-vasopressin and [8-arginine]-vasotocin [2]: competitively in- hibits

CCCCC[C@H](O)/C=C/[C@H]1[C@H](O)CC(=O)[C@@H]1CCCCCCC(=O)O [PGE1, prostaglandin E1]
Effect on response to oxytocin-theophylline combination ([3]; 2.9 X 10^-7 M PGE1, 1 X 10^-9 M oxytocin + 4 X 10^-3 M theophylline, eight experiments): reduced by PGE1 to almost basal levels
Effect on response to cyclic AMP-theophylline combination ([3]; 2.9 X 10^-7 M PGE1, 2.5 X 10^-3 M cyclic AMP + 4 X 10^-3 M theophylline, eight experiments): only minimally
Maximal response to dibutyryl cyclic AMP in the presence of PGE1 ([3]; 2.9 X 10^-7 M PGE1, fraction of maximal response (0.80 without PGE1), ± SEM): 0.72
Maximal response to theophylline in the presence of PGE1 ([3]; fraction of maximal response (0.78 without PGE1), ± SEM): 0.10
Diminution in the maximal response to oxytocin in the presence of PGE1, average ([3]; fraction of maximal response, ± 0.10, considerable variation): 0.77
Hydroosmotic activity per se (bladder permeability to water) [4]: did not increase the bladder permeability to water

[8-arginine]-vasopressin (CYFQNCPRG-NH2; disulfide 1-6; UniProt P01185 20-28, looked up)
pD2 of reference agonist [1, 5]: 9.40

[5-ornithine]-oxytocin
pD2 of reference agonist ([1]; ref Havran et al. (22)): 4.92
